Assay results as given in PubChem BioAssay AID504382 (The Scripps Research Institute Molecular Screening Center, 2011).
About 460 (18%) of roughly 2,500 compounds were called active. A selection follows. A number with no mark means an inactive call.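 How the source made its calls: active means mean activation above a cutoff of low control average plus 3 SD from the earlier screen (cut at about 12% in these data); inactive means the rest.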

Assay: IANBD-channel fluorescence artefacts in buffer – biochemical, artefact control for cardiac RTF calcium sensitizer project, confirmation (AID 504382)
Settings: IANBD fluorescence interference counterscreen, EC20 Ca2+, at 7.2 µM, active compounds read high
In short: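 Doses – one dose of 7.2 µM, 0.7% DMSO · Buffer or medium – MOPS/KCl/MgCl2/EGTA/NTA/DTT buffer, pH 7.2 · Probe or stimulus – Ca2+ fixed at EC20, 0.472 mM · Measured by – fluorescence intensity, excitation 480 nm, emission 540 nm · Read-out – fluorescence interference versus control range · Timing – 15 min compound exposure at 25 °C · Replication – triplicate wells per compound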

SMILES	fluorescence artifact activation
CN(C)P(=O)(CCl)Nc1ccccc1 (stereo unspecified)	10%
N#CC(C#N)=Cc1ccc(C=C(C#N)C#N)cc1	0.08%
CCOC(=O)c1cc(CC)sc1/N=C/c1c(O)[nH]c(=S)[nH]c1=O	1.47%
Cc1cc(Cl)nc(N)n1	14.3% (active)
O=c1cc(C(F)(F)F)c2cc3c4c(c2o1)CCCN4CCC3	19.7% (active)
O=c1[nH]c(=O)n(Cc2ccc(F)cc2)c(O)c1/C=N/Nc1ccccc1	6.04%
CCN(CC)CCCOC(=O)C(OC(C)C)(c1ccccc1)c1ccccc1	17.1% (active)
CCC1(C)OC(c2ccccc2)=C/C(=C/C=C2C(=O)NC(=O)NC2=O)O1 (stereo unspecified)	4.44%
O=[N+]([O-])c1ccc(N2CCCC2)c2ncccc12	9.73%
Cc1cc(Cl)ccc1C(=O)C1CCCN(C2CCSCC2)C1 (stereo unspecified)	0%
CCOP(=O)(Cc1cc(C#N)oc1C)OCC	0.13%
CC(C)C[C@H]1C(=O)N2CCC[C@H]2[C@]2(O)O[C@](NC(=O)[C@@H]3C=C4c5cccc6[nH]cc(c56)C[C@H]4N(C)C3)(C(C)C)C(=O)N12	0.12%
COCCOC(=O)c1c(N)n(Cc2ccco2)c2nc3ccccc3nc12	-0.01%
Nc1c(C(=O)NCC2CCCO2)c2nc3ccccc3nc2n1Cc1ccco1 (stereo unspecified)	732% (active)
Cc1cccc(N2C(=O)/C(=C/c3ccc(N4CCN(C)CC4)o3)C(=O)NC2=S)c1C	0.2%
Cc1ccccc1N1C(=O)NC(=O)/C(=C\c2cc(Br)c(N3CCOCC3)o2)C1=O	-0.03%
O=C(CN1CCN(c2ccccc2F)CC1)Nc1cccnc1Cl	6.53%
CCN(CC)c1ccc(/C=C2\C(=O)NC(=S)N(C)C2=O)o1	7.26%
N#CC(C#N)=Cc1ccc(-c2ccccc2F)o1	6.89%
CCN(CC)c1ccc(/C=C2\C(=O)NC(=S)N(c3ccc(OC)cc3OC)C2=O)o1	0.1%
CCN1C(=O)C(=Cc2ccc(N3CCOCC3)o2)C(=O)N(CC)C1=S	0.14%
Cc1cc(C)c(Cn2c(C(=O)O)c(C=O)c3ccccc32)c(C)c1	0.05%
Nc1ccc2ccc3cccc[n+]3c2c1	0.21%

SMILES	fluorescence artifact activation
CN1C(=O)C(=Cc2ccc(N3CCOCC3)o2)C(=O)N(C)C1=S	0.02%
CN1C(=O)C(=Cc2ccc(N3CCCCCC3)o2)C(=O)N(C)C1=S	35.9% (active)
O=C1NC(=O)N(Cc2ccccc2)C(=O)/C1=C\N1CCCc2ccccc21	2.74%
Nc1c2c(nc3ccccc13)CCN(Cc1ccccc1)C2	26.4% (active)
CC(C)c1ccc(N2C(=O)NC(=O)/C(=C/C=C/c3ccco3)C2=O)cc1	-0.06%
C#C[C@]1(O)CC[C@H]2[C@@H]3CCC4=Cc5nc6nc7ccccc7n6cc5C[C@]4(C)[C@H]3CC[C@@]21C	0.16%
C/C(=N\N1CCCCC1c1cccnc1)c1c(O)n(C2CCCCC2)c(=S)[nH]c1=O (stereo unspecified)	13.8% (active)
COc1ccc(-n2c(O)c(/C=C/C=Nc3ccccc3)c(=O)[nH]c2=O)cc1	-0.12%
CCC(CO)NC(=O)C1C=C2c3cccc4[nH]cc(c34)CC2N(C)C1 (stereo unspecified)	1.39%
COC(=O)[C@H]1C[C@@H]1[C@H](NP(=O)(c1ccccc1)c1ccccc1)c1ccccc1	0.01%
O=c1[nH]c(=S)n(-c2ccc(Br)cc2)c(O)c1C=Nc1ccc(N2CCOCC2)cc1	0.07%
CCCCCCC(=O)N/N=C/c1c(O)n(CCc2ccccc2)c(=O)[nH]c1=O	0.04%
Cn1cc(C=C(C#N)C#N)c2ccccc21	20% (active)
COC(=O)C1=C(c2cccc(C#N)c2)C[C@@H]2CC[C@H]1N2C(=O)N1CCOCC1	1.36%
COc1ccc(N2C(=O)NC(=O)/C(=C\c3cn(C)c4ccccc34)C2=O)cc1	-0.05%
FC(F)(F)c1ccc2c(c1)nnn2C1CCN(Cc2nnnn2Cc2ccccc2)CC1	0.25%
C=CCn1c(O)c(C=NC2CCN(Cc3ccccc3)CC2)c(=O)[nH]c1=O	-0.06%
CCn1c(O)c(C=Nc2ccc(N3CCOCC3)cc2)c(=O)n(CC)c1=S	23.9% (active)
Cc1ccc(C)c(Cn2c(C(=O)O)c(C=O)c3ccccc32)c1	0.2%
CCN(CC)c1ccc(/C=C/[N+](=O)[O-])cc1	3.43%
CCCc1cc(=O)oc2cc(OCC(=O)N3CCC(C(=O)O)(c4ccccc4)CC3)ccc12	0.1%
COC(=O)C1=C(c2cccc(OC)c2OC)C[C@@H]2CC[C@H]1N2C(=O)NCCCOC(C)C	0.79%
CC1=NCCc2c1[nH]c1cc(O)ccc21	0.1%

SMILES	fluorescence artifact activation
Cc1ccc(-n2c(O)c(C=NCC3CCCO3)c(=O)[nH]c2=O)c(C)c1 (stereo unspecified)	0.07%
CNS(=O)(=O)c1ccc(N=Cc2c(O)n(-c3ccccc3)c(=O)[nH]c2=O)cc1	8.1%
COC(=O)C1=C(c2ccc(F)cc2OCc2ccccc2)C[C@@H]2CC[C@H]1N2C(=O)NCc1ccc(OC)c(OC)c1	57% (active)
CN1CCN(c2ccc(/C=C3\C(=O)NC(=S)N(c4cccc(Br)c4)C3=O)o2)CC1	-0.01%
CCN(CC)c1ccc(C=C2C(=O)N(C)C(=S)N(C)C2=O)o1	-0.01%
Cc1ccc(N2C(=O)NC(=O)/C(=C\c3ccoc3)C2=O)cc1	0.07%
Cc1ccc(-n2c(O)c(/C=C/C=Nc3ccccc3)c(=O)[nH]c2=O)cc1	7.82%
Cc1cc(C=C(C#N)C#N)ccc1N1CCCC1	0.79%
O=C1NC(=O)C(=Cc2ccc(N3CCOCC3)o2)C(=O)N1	-0.04%
O=C1NC(=O)N(c2ccc3c(c2)OCO3)C(=O)/C1=C/c1ccc(N2CCCC2)o1	0.12%
CC1(C)OC(c2ccccc2)=C/C(=C/C=C2C(=O)NC(=O)NC2=O)O1	0.3%
CCCCn1c(O)c(C(=O)/C=C/c2c[nH]c3ccccc23)c(=O)[nH]c1=O	3%
CCCCN1C(=O)NC(=O)C2(Cc3ccccc3N3CCOCC32)C1=O (stereo unspecified)	-0.11%
Cc1cc(N(CCCl)CCCl)ccc1C=Cc1ccncn1	3.44%
CN1CCN(Cc2cn(C)c3ccccc23)CC1CCO (stereo unspecified)	10.6%
CN1C(=O)/C(=C/c2ccc(N3CCCCCC3)o2)C(=O)NC1=S	1.84%
C[C@]12CCC(=O)C=C1CC[C@@H]1[C@@H]2CC[C@]2(C)C(=O)CC[C@@H]12	0.01%
CCOc1ccc(N2C(=O)NC(=O)/C(=C\c3ccc(N4CCCCC4)o3)C2=O)cc1	51.4% (active)
COc1cccc2c1C(=O)c1c(O)c3c(c(O)c1C2=O)CC(O)(C(C)=NO)CC3OC1CC(N)C(O)C(C)O1 (stereo unspecified)	0.43%
Cc1cccc(N2C(=O)NC(=O)/C(=C\c3ccc4c(c3)CCCN4Cc3ccccc3)C2=O)c1	0.72%
O=C1NC(=S)SC1=Cc1ccc(N(CCCl)CCCl)cc1	-0.09%
C=CCN1C(=O)/C(=C\c2ccc(N3CCOCC3)o2)C(=O)NC1=S	0.23%
Cn1c(O)c(/C=C/C=Nc2ccccc2)c(=O)n(C)c1=O	-0.08%

SMILES	fluorescence artifact activation
COc1ccccc1N1C(=O)NC(=O)/C(=C/c2ccc3c4c(cccc24)CC3)C1=O	0.07%
O=[N+]([O-])c1ccc(N2CCCCCC2)c2nonc12	6.24%
CN1C(=O)C(=Cc2ccc(N3CCOCC3)o2)C(=O)N(C)C1=O	16.2% (active)
CCOCCCn1c(N)c(C(=O)Nc2sc3c(c2C(=O)OC)CCCC3)c2nc3ccccc3nc21	2.92%
COCCNC(=O)c1c(N)n(Cc2ccco2)c2nc3ccccc3nc12	1.48%
CCCCC(=O)N/N=C/c1c(O)n(CC)c(=S)n(CC)c1=O	0.21%
C[C@]12CCC3C(CC[C@H]4C[C@@H](O)[C@H](O)C[C@]34C)C1CC[C@@H]2O (stereo partly specified)	4.4%
O=c1[nH]c(=S)n(-c2ccccc2Cl)c(O)c1C=NCCN1CCNCC1	660% (active)
Cn1c(O)c(/C=C/C=Nc2ccccc2)c(=O)n(C)c1=S	5.68%
NC(=O)c1c(NC(=O)c2ccc(S(=O)(=O)N(CCCl)CCCl)cc2)sc2c1CCCCC2	0.08%
CN1C[C@H](CO)C=C2c3cccc4[nH]cc(c34)C[C@H]21	0.35%
O=c1[nH]c(=O)n(-c2ccccc2)c(O)c1/C=C/C=Nc1ccccc1	0.01%
CCCc1cc(=O)oc2cc(OCC(=O)N3C[C@H]4C[C@@H](C3)c3cccc(=O)n3C4)ccc12	36.4% (active)
Cc1cc2c(C(F)(F)F)cc(=O)oc2c2c1NCCC2	26.6% (active)
COc1ccc2c3c([nH]c2c1)C(C)=NCC3	0.04%
CN1Cc2c(c(C#N)c(N)n(C)c2=S)CC1(C)C	-0.06%
CC(C)n1c(=O)c(C=Nc2cccc([N+](=O)[O-])c2)c(O)n(CCc2ccccc2)c1=O	1.6%
O=C1NC(=O)N(c2ccc3c(c2)OCO3)C(=O)/C1=C\c1ccc(N2CCCCC2)o1	0.37%
C=CCN1C(=O)/C(=C/c2ccc(N3CCOCC3)o2)C(=O)NC1=S	5.89%
CC1=C[C@@H]2c3cccc4[nH]cc(c34)C[C@H]2N(C)C1	14.5% (active)
Cc1ccccc1N1C(=O)NC(=O)/C(=C/c2ccc(N3CCOCC3)o2)C1=O	14.1% (active)
COc1ccc(N2C(=O)/C(=C/c3ccc(N(C)C)o3)C(=O)NC2=S)cc1	92% (active)
